# From article PMC8359148 (ACS Omega, 2021)
# Assays:
# [1] = tested on: chloroquine-resistant P. falciparum Dd2 parasites; assay: SYBR Green I dose–response assay against Dd2 parasites; format: cell-based; conditions: Plasmodium falciparum, DD2, read-out: EC50 Dd2, chloroquine-resistant P. falciparum Dd2, three or more independent experiments
# How it was run: (§1)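 Dose–response EC50 values, each from three or more independent experiments. Dd2 and 3D7 runs use chloroquine as comparator. The selectivity index is calculated as HepG2 EC50 divided by Dd2 EC50.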
# [2] = tested on: wild-type P. falciparum 3D7 cells; assay: dose–response assay against 3D7 cells; format: cell-based; conditions: Plasmodium falciparum, 3D7, read-out: EC50 3D7
# How it was run: as §1
# [3] = tested on: HepG2 (liver hepatocellular carcinoma) cells; assay: HepG2; format: cell-based, human; conditions: for selectivity index (SI): HepG2 EC50/EC50 Dd2 cells; for EC50: Homo sapiens, HepG2, read-out: EC50 HepG2
# How it was run: as §1
SMILES,EC50 [1],EC50 [2],selectivity index (SI) [3],EC50 [3]
"CCN(CC)CCCC(C)Nc1ccnc2cc(Cl)ccc12 (centres unmarked) [Chloroquine, reference compound]",0.19 µM,0.017 µM,–,–
"CC[C@]12CCCN3CCc4c(n(c5ccccc45)[C@@](O)(C(=O)OC)C1)[C@@H]32 [Compound 1, Vincamine, reference compound]",> 50 µM,> 50 µM,–,–
"CC[C@@]12C=C(C(=O)OC)n3c(c(c4ccccc43)CCNCCC1)[C@@H]2c1ccc(O)cc1 [Compound 18, Methyl (11S,19S)-11-ethyl-19-(4-hydroxyphenyl)-8,15-diazatetracyclo[9.6.2.0^2,7.0^8,18]nonadeca-1(18),2(7),3,5,9-pentaene-9-carboxylate]",10.8 ± 2.93 µM,–,–,–
"CC[C@@]12C=C(C(=O)OC)n3c(c(c4ccccc43)CCN(/C=C/C(=O)OC)CCC1)[C@@H]2c1ccc(OC(C)=O)cc1 [Compound 19, Methyl (11S,19S)-19-[4-(acetyloxy)phenyl]-11-ethyl-15-[(1E)-3-methoxy-3-oxoprop-1-en-1-yl]-8,15-diazatetracyclo[9.6.2.0^2,7.0^8,18]nonadeca-1(18),2(7),3,5,9-pentaene-9-carboxylate]",6.11 ± 1.56 µM,–,–,–
"CC[C@@]12C=C(C(=O)OC)n3c(c(c4ccccc43)CCN(C(C)=O)CCC1)[C@@H]2c1ccc(O)cc1 [Compound 20, methyl (11S,19S)-15-acetyl-11-ethyl-19-(4-hydroxyphenyl)-8,15-diazatetracyclo[9.6.2.0^2,7.0^8,18]nonadeca-1(18),2(7),3,5,9-pentaene-9-carboxylate]",> 20 µM,12 ± 3.4 µM,–,–
"CC[C@@]12C=C(C(=O)OC)n3c(c(c4ccccc43)CCN(C(=O)c3ccc(OC)nc3)CCC1)[C@@H]2c1ccc(O)cc1 [Compound 21, methyl (11S,19S)-11-ethyl-19-(4-hydroxyphenyl)-15-(6-methoxypyridine-3-carbonyl)-8,15-diazatetracyclo[9.6.2.0^2,7.0^8,18]nonadeca-1(18),2(7),3,5,9-pentaene-9-carboxylate]",0.63 ± 0.12 µM,1.33 ± 0.18 µM,–,–
"CC[C@@]12C=C(C(=O)OC)n3c(c(c4ccccc43)CCN(C(=O)COCCOCCOC)CCC1)[C@@H]2c1ccc(O)cc1 [Compound 22, methyl (11S,19S)-11-ethyl-19-(4-hydroxyphenyl)-15-{2-[2-(2-methoxyethoxy)ethoxy]acetyl}-8,15-diazatetracyclo[9.6.2.0^2,7.0^8,18]nonadeca-1(18),2(7),3,5,9-pentaene-9-carboxylate]",4.1 ± 0.55 µM,–,–,–
"CC[C@@]12C=C(C(=O)OC)n3c(c(c4ccccc43)CCN(C(=O)C3CCCCC3)CCC1)[C@@H]2c1ccc(O)cc1 [Compound 23, methyl (11S,19S)-15-cyclohexanecarbonyl-11-ethyl-19-(4-hydroxyphenyl)-8,15-diazatetracyclo[9.6.2.0^2,7.0^8,18]nonadeca-1(18),2(7),3,5,9-pentaene-9-carboxylate]",2.53 ± 0.34 µM,–,–,–
"CC[C@@]12C=C(C(=O)OC)n3c(c(c4ccccc43)CCN(C(=O)c3ccc(C(F)(F)F)cc3)CCC1)[C@@H]2c1ccc(O)cc1 [Compound 24, methyl (11S,19S)-11-ethyl-19-(4-hydroxyphenyl)-15-[4-(trifluoromethyl)benzoyl]-8,15-diazatetracyclo[9.6.2.0^2,7.0^8,18]nonadeca-1(18),2(7),3,5,9-pentaene-9-carboxylate]",1.54 ± 0.004 µM,–,–,–
"CC[C@@]12C=C(C(=O)OC)n3c(c(c4ccccc43)CCN(C(=O)c3cccnc3)CCC1)[C@@H]2c1ccc(O)cc1 [Compound 25, methyl (11S,19S)-11-ethyl-19-(4-hydroxyphenyl)-15-(pyridine-3-carbonyl)-8,15-diazatetracyclo[9.6.2.0^2,7.0^8,18]nonadeca-1(18),2(7),3,5,9-pentaene-9-carboxylate]",0.55 ± 0.07 µM,2.25 ± 0.4 µM,>45,> 25 µM
"CC[C@@]12C=C(C(=O)OC)n3c(c(c4ccccc43)CCN(C(=O)c3ccco3)CCC1)[C@@H]2c1ccc(O)cc1 [Compound 26, methyl (11S,19S)-11-ethyl-15-(furan-2-carbonyl)-19-(4-hydroxyphenyl)-8,15-diazatetracyclo[9.6.2.0^2,7.0^8,18]nonadeca-1(18),2(7),3,5,9-pentaene-9-carboxylate]",2.48 ± 0.33 µM,1.8 ± 0.36 µM,>10,> 25 µM
"CC[C@@]12C=C(C(=O)OC)n3c(c(c4ccccc43)CCN(C(=O)c3cncnc3)CCC1)[C@@H]2c1ccc(O)cc1 [Compound 27, methyl (11S,19S)-11-ethyl-19-(4-hydroxyphenyl)-15-(pyrimidine-5-carbonyl)-8,15-diazatetracyclo[9.6.2.0^2,7.0^8,18]nonadeca-1(18),2(7),3,5,9-pentaene-9-carboxylate]",0.73 ± 0.11 µM,1.99 ± 0.3 µM,>34,> 25 µM
"CC[C@@]12C=C(C(=O)OC)n3c(c(c4ccccc43)CCN(C(=O)c3ccno3)CCC1)[C@@H]2c1ccc(O)cc1 [Compound 28, methyl (11S,19S)-11-ethyl-19-(4-hydroxyphenyl)-15-(1,2-oxazole-5-carbonyl)-8,15-diazatetracyclo[9.6.2.0^2,7.0^8,18]nonadeca-1(18),2(7),3,5,9-pentaene-9-carboxylate]",2.14 ± 0.36 µM,0.97 ± 0.03 µM,>11,> 25 µM
"CC[C@@]12C=C(C(=O)OC)n3c(c(c4ccccc43)CCN(C(=O)c3ccc[nH]3)CCC1)[C@@H]2c1ccc(O)cc1 [Compound 29, methyl (11S,19S)-11-ethyl-19-(4-hydroxyphenyl)-15-(1H-pyrrole-2-carbonyl)-8,15-diazatetracyclo[9.6.2.0^2,7.0^8,18]nonadeca-1(18),2(7),3,5,9-pentaene-9-carboxylate]",2.98 ± 0.4 µM,3.18 ± 0.07 µM,–,–
"CC[C@@]12C=C(C(=O)OC)n3c(c(c4ccccc43)CCN(C(=O)c3ccncc3)CCC1)[C@@H]2c1ccc(O)cc1 [Compound 31, methyl (11S,19S)-11-ethyl-19-(4-hydroxyphenyl)-15-(pyridine-4-carbonyl)-8,15-diazatetracyclo[9.6.2.0^2,7.0^8,18]nonadeca-1(18),2(7),3,5,9-pentaene-9-carboxylate]",5.9 ± 0.26 µM,–,–,–
"CC[C@@]12C=C(C(=O)OC)n3c(c(c4ccccc43)CCN(C(=O)c3cncc(Cl)c3)CCC1)[C@@H]2c1ccc(O)cc1 [Compound 32, methyl (11S,19S)-15-(5-chloropyridine-3-carbonyl)-11-ethyl-19-(4-hydroxyphenyl)-8,15-diazatetracyclo[9.6.2.0^2,7.0^8,18]nonadeca-1(18),2(7),3,5,9-pentaene-9-carboxylate]",0.49 ± 0.1 µM,2.22 ± 0.34 µM,>51,> 25 µM
"CC[C@@]12C=C(C(=O)OC)n3c(c(c4ccccc43)CCN(C(=O)c3ccccc3)CCC1)[C@@H]2c1ccc(O)cc1 [Compound 34, methyl (11S,19S)-15-benzoyl-11-ethyl-19-(4-hydroxyphenyl)-8,15-diazatetracyclo[9.6.2.0^2,7.0^8,18]nonadeca-1(18),2(7),3,5,9-pentaene-9-carboxylate]",2.95 ± 1.14 µM,6.6 ± 1.06 µM,–,–
